From ChEMBL document CHEMBL1772950, “Solid phase synthesis and biological activity of tuftsin conjugates” (J Med Chem, 2011)
The source made the active and inactive calls. The calls are words filed in the database; no cut-off is given here. Residues, ends and D or L forms follow the SMILES beside them. *: point of attachment. Acridin9yl(1-NO2,4-Me) = Cc1ccc([N+](=O)[O-])c2c(*)c3ccccc3nc12; X1 = O=C(c1ccc([N+](=O)[O-])c2c(=O)c3ccccc3[nH]c12)*; Acridone(4-CO) = O=C(c1cccc2c(=O)c3ccccc3[nH]c12)*; X2 = O=[N+]([O-])c1cccc2nc3ccccc3c(*)c12; Ahx = NCCCCCC(=O)O; GABA = NCCCC(=O)O; βAla = NCCC(=O)O

Columns and labels:
[1] = test system: A549; experiment: Anticancer activity against human A549 cells assessed as cell viability by MTT assay; type: functional, cell-based
How it was run: (§1)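 Cells kept in RPMI 1640 with 10% FBS, 2 mM L-glutamine, penicillin/streptomycin, 37 °C, 5% CO2. Exponentially growing cells exposed continuously to a range of concentrations (10 mM DMSO stocks) for three to four generation times. MTT added for 4 h at 37 °C; formazan read on plate reader. IC50 taken from survival–dose curves versus untreated controls. At least two independent experiments, each in duplicate.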

[2] = test system: HL-60; experiment: Anticancer activity against human HL60 cells assessed as cell viability by MTT assay; type: functional, cell-based; how it was run: as §1
[3] = target: T1, DNA topoisomerase 1 (Homo sapiens) (UniProt P11387); experiment: Inhibition of human topoisomerase I mediated DNA relaxation at 1 to 100 uM
T1 sequence (whole entry): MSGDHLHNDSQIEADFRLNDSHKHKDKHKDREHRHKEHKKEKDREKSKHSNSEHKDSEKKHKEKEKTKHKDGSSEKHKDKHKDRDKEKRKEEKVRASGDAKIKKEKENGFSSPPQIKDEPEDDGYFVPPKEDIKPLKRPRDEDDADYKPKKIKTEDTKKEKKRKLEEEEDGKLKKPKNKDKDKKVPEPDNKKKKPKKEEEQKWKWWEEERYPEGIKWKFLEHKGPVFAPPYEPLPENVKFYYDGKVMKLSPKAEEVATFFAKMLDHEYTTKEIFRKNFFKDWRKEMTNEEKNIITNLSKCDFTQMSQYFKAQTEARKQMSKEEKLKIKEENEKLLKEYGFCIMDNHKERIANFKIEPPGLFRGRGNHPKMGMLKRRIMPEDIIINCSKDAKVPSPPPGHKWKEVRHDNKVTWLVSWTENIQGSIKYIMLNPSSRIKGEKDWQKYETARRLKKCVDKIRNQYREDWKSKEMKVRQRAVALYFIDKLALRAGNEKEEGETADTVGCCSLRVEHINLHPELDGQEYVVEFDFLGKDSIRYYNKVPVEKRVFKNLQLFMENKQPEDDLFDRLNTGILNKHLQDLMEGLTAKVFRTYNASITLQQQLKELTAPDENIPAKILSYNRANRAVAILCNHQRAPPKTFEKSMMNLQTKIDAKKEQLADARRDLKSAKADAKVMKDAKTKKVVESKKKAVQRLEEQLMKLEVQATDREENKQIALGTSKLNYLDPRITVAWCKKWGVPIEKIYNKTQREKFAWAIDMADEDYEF
How it was run: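 Relaxation of 200 ng supercoiled pBR322 DNA by purified human topoisomerase I, in 10 mM Tris-HCl pH 7.5, 7.5 mM MgCl2, 60 mM KCl. Run 30 min at 37 °C, stopped with SDS/EDTA loading buffer. Products resolved on 1.2% agarose in TBE at 0.5 V/cm for 18 h, stained with ethidium bromide, imaged under UV.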

[4] = test system: HL-60; experiment: Cell cycle arrest in human HL60 cells assessed as accumulation at G2 phase after 24 hrs by flow cytometry; type: functional, cell-based
[5] = test system: A549; experiment: Cell cycle arrest in human A549 cells assessed as accumulation at M phase after 24 hrs by flow cytometry; type: functional, cell-based
[6] = test system: HL-60; experiment: Cell cycle arrest in human HL60 cells assessed as accumulation at M phase after 72 hrs by flow cytometry; type: functional, cell-based
[7] = target: DNA topoisomerase II alpha (Homo sapiens) (UniProt P11388); experiment: Inhibition of human topoisomerase II mediated DNA relaxation at 1 to 100 uM
DNA topoisomerase II alpha (Homo sapiens), sequence (P11388 whole entry, looked up): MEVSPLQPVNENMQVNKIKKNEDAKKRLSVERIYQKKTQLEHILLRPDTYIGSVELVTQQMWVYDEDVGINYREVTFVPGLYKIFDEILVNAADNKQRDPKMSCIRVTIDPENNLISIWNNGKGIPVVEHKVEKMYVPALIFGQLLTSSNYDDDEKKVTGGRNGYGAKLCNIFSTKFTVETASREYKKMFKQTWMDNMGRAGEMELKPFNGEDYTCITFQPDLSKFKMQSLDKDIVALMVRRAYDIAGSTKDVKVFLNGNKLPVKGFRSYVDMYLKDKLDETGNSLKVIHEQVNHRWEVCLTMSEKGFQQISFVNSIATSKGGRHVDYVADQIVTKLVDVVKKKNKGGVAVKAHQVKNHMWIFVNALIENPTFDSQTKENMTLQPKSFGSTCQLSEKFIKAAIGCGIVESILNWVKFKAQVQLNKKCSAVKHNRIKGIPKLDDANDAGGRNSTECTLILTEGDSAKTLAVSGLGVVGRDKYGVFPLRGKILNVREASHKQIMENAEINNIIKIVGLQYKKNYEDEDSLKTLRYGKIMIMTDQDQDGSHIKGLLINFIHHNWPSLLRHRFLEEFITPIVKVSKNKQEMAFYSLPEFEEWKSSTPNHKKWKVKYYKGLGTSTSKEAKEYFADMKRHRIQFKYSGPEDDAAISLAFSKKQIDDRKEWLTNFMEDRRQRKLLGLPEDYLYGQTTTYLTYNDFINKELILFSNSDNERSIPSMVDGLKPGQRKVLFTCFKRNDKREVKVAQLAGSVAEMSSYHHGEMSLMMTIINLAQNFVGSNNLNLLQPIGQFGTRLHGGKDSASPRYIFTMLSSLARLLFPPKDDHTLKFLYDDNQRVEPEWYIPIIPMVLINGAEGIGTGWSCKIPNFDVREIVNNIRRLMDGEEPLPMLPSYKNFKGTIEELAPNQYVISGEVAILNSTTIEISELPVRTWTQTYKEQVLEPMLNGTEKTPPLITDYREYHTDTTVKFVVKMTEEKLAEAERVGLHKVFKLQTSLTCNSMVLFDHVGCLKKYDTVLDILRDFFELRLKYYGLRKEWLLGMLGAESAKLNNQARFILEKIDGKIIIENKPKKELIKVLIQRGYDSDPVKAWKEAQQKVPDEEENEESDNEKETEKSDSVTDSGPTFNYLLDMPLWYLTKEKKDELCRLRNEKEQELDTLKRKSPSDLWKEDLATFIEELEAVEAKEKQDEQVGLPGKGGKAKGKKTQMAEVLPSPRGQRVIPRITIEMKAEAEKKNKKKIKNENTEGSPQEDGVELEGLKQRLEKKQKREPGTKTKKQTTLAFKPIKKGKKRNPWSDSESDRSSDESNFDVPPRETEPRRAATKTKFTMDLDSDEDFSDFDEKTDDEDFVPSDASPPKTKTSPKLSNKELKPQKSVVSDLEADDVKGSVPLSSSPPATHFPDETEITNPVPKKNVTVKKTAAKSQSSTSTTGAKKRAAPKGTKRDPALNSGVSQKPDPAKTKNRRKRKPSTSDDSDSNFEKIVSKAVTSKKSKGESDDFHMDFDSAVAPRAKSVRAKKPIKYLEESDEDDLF

[8] = test system: A549; experiment: Cell cycle arrest in human A549 cells assessed as accumulation at G2 phase after 24 hrs by flow cytometry; type: functional, cell-based
[9] = test system: HL-60; experiment: Induction apoptosis in human HL60 cells assessed as change in nuclear morphology at 25 uM after 24 to 72 hrs by fluorescence microscopy; type: functional, cell-based
[10] = test system: HL-60; experiment: Cell cycle arrest in human HL60 cells assessed as accumulation at M phase after 24 hrs by flow cytometry; type: functional, cell-based
[11] = test system: A549; experiment: Cell cycle arrest in human A549 cells assessed as accumulation at G2 phase after 72 hrs by flow cytometry; type: functional, cell-based
[12] = test system: HL-60; experiment: Cell cycle arrest in human HL60 cells assessed as accumulation at early S phase after 72 hrs by flow cytometry; type: functional, cell-based
[13] = test system: A549; experiment: Cell cycle arrest in human A549 cells assessed as accumulation at M phase after 72 hrs by flow cytometry; type: functional, cell-based
[14] = test system: A549; experiment: Cell cycle arrest in human A549 cells assessed as accumulation at early S phase after 72 hrs by flow cytometry; type: functional, cell-based
[15] = test system: HL-60; experiment: Cell cycle arrest in human HL60 cells assessed as accumulation at S phase after 24 hrs by flow cytometry; type: functional, cell-based
[16] = test system: HL-60; experiment: Cell cycle arrest in human HL60 cells assessed as accumulation at G2 phase after 72 hrs by flow cytometry; type: functional, cell-based
[17] = test system: A549; experiment: Cell cycle arrest in human A549 cells assessed as accumulation at S phase after 24 hrs by flow cytometry; type: functional, cell-based

SMILES	IC50 [1]	IC50 [2]	further results
C[C@@H](O)[C@H](NC(=O)[C@H](CCCCNC(=O)CN)NC(=O)[C@@H]1CCCN1C(=O)[C@H](CCCNC(=N)N)NC(=O)c1cccc2c(=O)c3ccccc3[nH]c12)C(=O)O ({Acridone(4-CO)}-RPK(Gly)T-OH)	> 100 µM	> 100 µM	–
O=C(O)c1ccc([N+](=O)[O-])c2c(=O)c3ccccc3[nH]c12	> 100 µM	> 100 µM	–
C[C@@H](O)[C@H](Nc1ccc(O)c2c1C(=O)c1ccccc1C2=O)C(=O)N[C@@H](CCCCN)C(=O)N1CCC[C@H]1C(=O)N[C@@H](CCCNC(=N)N)C(=O)O	14.2 µM	32.4 µM	inhibition [3]: Active
CC(C)[C@H](N)C(=O)NCCCC[C@H](NC(=O)[C@@H]1CCCN1C(=O)[C@H](CCCNC(=N)N)Nc1ccc(O)c2c1C(=O)c1ccccc1C2=O)C(=O)N[C@H](C(=O)O)[C@@H](C)O	41.5 µM	–	–
Cc1ccc([N+](=O)[O-])c2c(NCCCC(=O)N[C@H](C(=O)N[C@@H](CCCCNC(=O)CN)C(=O)N3CCC[C@H]3C(=O)N[C@@H](CCCNC(=N)N)C(=O)O)[C@@H](C)O)c3ccccc3nc12 ({Acridin9yl(1-NO2,4-Me)-GABA}-TK(Gly)PR-OH)	3 µM	17.2 µM	Activity [4]: Active; Activity [5]: Active; Activity [6]: Active; inhibition [7]: inactive; Activity [8]: Active; Activity [9]: inactive; Activity [10]: Active; Activity [11]: Active; Activity [12]: Active; Activity [13]: Active; Activity [14]: Active; Activity [15]: Active; Activity [16]: Active; Activity [17]: Active
O=C1CCC(=O)c2c1c(O)c1ccccc1c2O	15.8 µM	15.8 µM	inhibition [3]: Active
C[C@@H](O)[C@H](NC(=O)[C@H](CCCCNC(=O)CN)NC(=O)[C@@H]1CCCN1C(=O)[C@H](CCCNC(=N)N)NC(=O)CCNc1c2ccccc2nc2cccc([N+](=O)[O-])c12)C(=O)O ({X2-βAla}-RPK(Gly)T-OH)	33.9 µM	71.5 µM	–
CC[C@H](C)[C@H](N)C(=O)NCCCC[C@H](NC(=O)[C@@H]1CCCN1C(=O)[C@H](CCCNC(=N)N)NC(=O)c1ccc([N+](=O)[O-])c2c(=O)c3ccccc3[nH]c12)C(=O)N[C@H](C(=O)O)[C@@H](C)O (X1-RPK(Ile)T-OH)	38.9 µM	> 100 µM	–
Cc1ccc([N+](=O)[O-])c2c(NCCCCCC(=O)N[C@H](C(=O)N[C@@H](CCCCN)C(=O)N3CCC[C@H]3C(=O)N[C@@H](CCCNC(=N)N)C(=O)O)[C@@H](C)O)c3ccccc3nc12 ({Acridin9yl(1-NO2,4-Me)-Ahx}-TKPR-OH)	15 µM	13.2 µM	–
C[C@@H](O)[C@H](NC(=O)[C@H](CCCCN)NC(=O)[C@@H]1CCCN1C(=O)[C@H](CCCNC(=N)N)Nc1ccc(O)c2c1C(=O)c1ccccc1C2=O)C(=O)O	> 100 µM	> 100 µM	–
CC[C@H](C)[C@H](N)C(=O)NCCCC[C@H](NC(=O)[C@@H](NC(=O)c1ccc([N+](=O)[O-])c2c(=O)c3ccccc3[nH]c12)[C@@H](C)O)C(=O)N1CCC[C@H]1C(=O)N[C@@H](CCCNC(=N)N)C(=O)O (X1-TK(Ile)PR-OH)	> 100 µM	> 100 µM	–
Cc1ccc([N+](=O)[O-])c2c(NCCCC(=O)O)c3ccccc3nc12	17.6 µM	15.5 µM	Activity [4]: Active; Activity [5]: Active; Activity [6]: Active; inhibition [7]: inactive; Activity [8]: Active; Activity [9]: Active; Activity [10]: Active; Activity [11]: Active; Activity [12]: Active; Activity [13]: Active; Activity [14]: Active; Activity [15]: Active; Activity [16]: Active; Activity [17]: Active
CC[C@H](C)[C@H](N)C(=O)NCCCC[C@H](NC(=O)[C@@H](NC(=O)CCCCCNc1c2ccccc2nc2c(C)ccc([N+](=O)[O-])c12)[C@@H](C)O)C(=O)N1CCC[C@H]1C(=O)N[C@@H](CCCNC(=N)N)C(=O)O ({Acridin9yl(1-NO2,4-Me)-Ahx}-TK(Ile)PR-OH)	8.7 µM	11.3 µM	–
C[C@H](N)C(=O)NCCCC[C@H](NC(=O)[C@@H]1CCCN1C(=O)[C@H](CCCNC(=N)N)Nc1ccc(O)c2c1C(=O)c1ccccc1C2=O)C(=O)N[C@H](C(=O)O)[C@@H](C)O	> 100 µM	> 100 µM	–
Cc1ccc([N+](=O)[O-])c2c(NCCC(=O)N[C@H](C(=O)N[C@@H](CCCCNC(=O)CN)C(=O)N3CCC[C@H]3C(=O)N[C@@H](CCCNC(=N)N)C(=O)O)[C@@H](C)O)c3ccccc3nc12 ({Acridin9yl(1-NO2,4-Me)-βAla}-TK(Gly)PR-OH)	76.5 µM	55.5 µM	–
CC[C@H](C)[C@H](N)C(=O)NCCCC[C@H](NC(=O)[C@@H]1CCCN1C(=O)[C@H](CCCNC(=N)N)NC(=O)CCCCCNc1c2ccccc2nc2c(C)ccc([N+](=O)[O-])c12)C(=O)N[C@H](C(=O)O)[C@@H](C)O ({Acridin9yl(1-NO2,4-Me)-Ahx}-RPK(Ile)T-OH)	47.3 µM	23.2 µM	–
CC[C@H](C)[C@H](N)C(=O)NCCCC[C@H](NC(=O)[C@@H]1CCCN1C(=O)[C@H](CCCNC(=N)N)NC(=O)c1cccc2c(=O)c3ccccc3[nH]c12)C(=O)N[C@H](C(=O)O)[C@@H](C)O ({Acridone(4-CO)}-RPK(Ile)T-OH)	> 100 µM	> 100 µM	–
Cc1ccc([N+](=O)[O-])c2c(NCCCCCC(=O)N[C@@H](CCCNC(=N)N)C(=O)N3CCC[C@H]3C(=O)N[C@@H](CCCCN)C(=O)N[C@H](C(=O)O)[C@@H](C)O)c3ccccc3nc12 ({Acridin9yl(1-NO2,4-Me)-Ahx}-RPKT-OH)	25.6 µM	22.1 µM	–
Cc1ccc([N+](=O)[O-])c2c(NCCCCCC(=O)O)c3ccccc3nc12	18.7 µM	17.5 µM	–
O=C(O)CCNc1c2ccccc2nc2cccc([N+](=O)[O-])c12	6 µM	18.9 µM	–
C[C@@H](O)[C@H](NC(=O)c1cccc2c(=O)c3ccccc3[nH]c12)C(=O)N[C@@H](CCCCNC(=O)CN)C(=O)N1CCC[C@H]1C(=O)N[C@@H](CCCNC(=N)N)C(=O)O ({Acridone(4-CO)}-TK(Gly)PR-OH)	> 100 µM	> 100 µM	–
